Results of several laboratories.
Lines come from different studies, so protocols differ.
Target: Serine/threonine-protein kinase D3 (PRKD3, Homo sapiens, UniProt O94806)
One construct used (O94806 1-890): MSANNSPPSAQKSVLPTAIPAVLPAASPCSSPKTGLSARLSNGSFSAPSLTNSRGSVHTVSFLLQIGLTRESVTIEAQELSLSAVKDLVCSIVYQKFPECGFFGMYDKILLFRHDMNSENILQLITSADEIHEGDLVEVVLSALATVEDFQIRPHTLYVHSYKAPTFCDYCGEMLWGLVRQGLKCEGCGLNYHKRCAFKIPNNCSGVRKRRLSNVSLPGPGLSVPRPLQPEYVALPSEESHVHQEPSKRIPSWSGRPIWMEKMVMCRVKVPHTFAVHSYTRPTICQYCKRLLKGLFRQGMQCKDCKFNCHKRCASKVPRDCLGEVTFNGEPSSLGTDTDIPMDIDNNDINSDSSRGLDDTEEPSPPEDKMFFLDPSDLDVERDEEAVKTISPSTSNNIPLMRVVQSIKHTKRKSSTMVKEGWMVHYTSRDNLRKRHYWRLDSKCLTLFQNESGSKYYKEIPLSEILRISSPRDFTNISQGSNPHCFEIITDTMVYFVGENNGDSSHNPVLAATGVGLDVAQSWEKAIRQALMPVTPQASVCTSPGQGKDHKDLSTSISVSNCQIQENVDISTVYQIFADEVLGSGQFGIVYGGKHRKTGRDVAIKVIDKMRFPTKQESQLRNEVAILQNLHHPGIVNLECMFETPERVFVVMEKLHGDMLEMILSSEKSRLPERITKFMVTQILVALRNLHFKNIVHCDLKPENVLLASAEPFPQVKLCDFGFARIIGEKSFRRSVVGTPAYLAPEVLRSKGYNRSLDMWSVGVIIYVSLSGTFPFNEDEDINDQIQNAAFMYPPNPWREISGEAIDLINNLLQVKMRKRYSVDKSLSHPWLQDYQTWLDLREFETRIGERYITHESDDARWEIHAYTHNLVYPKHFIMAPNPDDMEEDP

SMILES	effect on	method	tested at	remaining binding [%]
CCN1CCN(Cc2ccc(C(=O)Nc3ccc(C)c(Oc4ccc5c(c4)CC(=O)N5)c3)cc2C(F)(F)F)CC1	binding	competition with immobilised ligand	1 µM	100
C=CC(=O)N1CCC(C(=O)NCC(=O)N2CCN(c3nc(-c4cnc(N)nc4C(F)F)nc(N4CCOCC4)n3)CC2)CC1	binding	competition with immobilised ligand	1 µM	93
COc1cnc(Nc2cccc(S(N)(=O)=O)c2)nc1N1CCN(c2ccccc2)C(=O)C1	binding	competition with immobilised ligand	1 µM	92
N[C@@H]1CCN(c2nccc(-c3cnn4ncccc34)n2)C1	binding		1 µM	100
FC(F)(F)Oc1cccc(-c2cnc3ccc(-c4ccncc4)nn23)c1	cell-free assay	competition with immobilised ligand	5 µM	100
c1cnn2ncc(-c3ccnc(N4CCC45COC5)n3)c2c1	binding		1 µM	71
COc1cccc(CNC(=O)c2nc3scc(COCc4ccc(C(=O)O)cc4)c3c(=O)[nH]2)c1	cell-free assay	competition with immobilised ligand	1 µM	100
O=C(Nc1c[nH]nc1C(=O)NC1CCNCC1)c1cc(F)cc(F)c1	binding	competition with immobilised ligand	1 µM	100
CN(C)C(=O)Cn1cc(-c2nc(C3(c4ccc(-c5cnc(N)nc5)cc4)CC3)no2)cn1	cell-free assay	competition with immobilised ligand	1 µM	92
O=C(NCCCN1CCOCC1)c1ccc(Nc2ncc(Cl)c(-c3ccc(Cl)s3)n2)cc1	binding	competition with immobilised ligand	1 µM	20
Cc1c[nH]c2nccc(Oc3c(F)cc(Nc4cc(Cl)nc(N)n4)cc3F)c12	cell-free assay	competition with immobilised ligand	0.1 µM	100
COc1ccnn2ncc(-c3ccnc(N(C)C)n3)c12	binding		1 µM	100
CS(=O)(=O)N1CCCC(NC(=O)[C@H](CCC2CCCCC2)NC(=O)c2ccc(CNC(=O)c3cnc4ccccn34)cc2)C1 (stereo partly drawn)	cell-free assay	competition with immobilised ligand	0.1 µM	90
Cc1cnc(Nc2ccc(C(=O)N3CCC(N4CCCC4)CC3)cc2)nc1-c1cc2ccccc2s1	binding	competition with immobilised ligand	1 µM	37
Cc1nccc(COC(=O)N2C[C@@H]3[C@@H](CNC(=O)c4ccc5[nH]nnc5c4)[C@@H]3C2)n1	cell-free assay	competition with immobilised ligand	1 µM	100
CC1CCCN1c1nccc(-c2cnn3ncccc23)n1 (stereo not drawn)	binding		1 µM	97
Nc1ncc2c(n1)-c1c([nH]c3ccc(C#CC4CC4)cc13)CCCC2	binding	competition with immobilised ligand	1 µM	61
CN(CCCC(F)(F)F)c1nccc(-c2cnn3ncccc23)n1	binding		1 µM	100
O=C(c1ccc(Nc2ncc(Cl)c(-c3cc4ccccc4s3)n2)cc1)N1CCC(N2CCCC2)CC1	binding	competition with immobilised ligand	1 µM	18
FC(F)(F)c1ccc2c(c1)nc(-c1cccnc1)n2C1CC1	cell-free assay	competition with immobilised ligand	1 µM	100
C[C@H]1CCN(c2nccc(-c3cnn4ncccc34)n2)C1	binding		1 µM	59
